Tests used:
TLK1 = target: T1, TLK1 (Homo sapiens, UniProt Q9UKI8); assay: KINOMEscan; assay type: binding; conditions: 10 μM
T1 sequence (Q9UKI8 1-766): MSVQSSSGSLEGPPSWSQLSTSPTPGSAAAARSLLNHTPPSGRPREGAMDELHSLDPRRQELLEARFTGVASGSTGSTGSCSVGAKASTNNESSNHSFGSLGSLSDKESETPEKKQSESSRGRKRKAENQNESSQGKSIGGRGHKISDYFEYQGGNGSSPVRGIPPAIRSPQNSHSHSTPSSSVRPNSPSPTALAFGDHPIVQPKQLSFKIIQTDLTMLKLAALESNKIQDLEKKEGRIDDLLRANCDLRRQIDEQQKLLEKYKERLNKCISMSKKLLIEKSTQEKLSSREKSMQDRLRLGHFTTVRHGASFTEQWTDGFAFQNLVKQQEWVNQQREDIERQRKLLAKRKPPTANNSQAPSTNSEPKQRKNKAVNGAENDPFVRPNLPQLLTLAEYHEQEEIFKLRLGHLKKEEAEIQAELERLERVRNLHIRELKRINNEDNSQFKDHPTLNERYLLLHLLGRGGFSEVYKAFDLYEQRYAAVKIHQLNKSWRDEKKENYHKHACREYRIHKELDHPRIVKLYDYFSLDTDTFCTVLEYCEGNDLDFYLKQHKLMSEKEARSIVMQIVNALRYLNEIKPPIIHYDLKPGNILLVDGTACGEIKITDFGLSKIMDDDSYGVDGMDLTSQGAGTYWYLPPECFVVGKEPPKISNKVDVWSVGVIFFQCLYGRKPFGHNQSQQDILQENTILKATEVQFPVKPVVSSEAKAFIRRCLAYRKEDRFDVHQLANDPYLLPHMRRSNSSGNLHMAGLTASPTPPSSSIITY

[1] = Plasma protein binding, mouse plasma; assay type: in vitro ADME
murine B-lymphocytes = assay: Anti-IgM-stimulated proliferation of murine B-lymphocytes; assay type: cell-based; conditions: Mus musculus, read-out: IC50, proliferation of B-lymphocytes
[2] = tested on: IL-8 production in HEK293 cells; assay: IL-8 production induced by PKC activators in HEK293 cells; assay type: cell-based; conditions: Homo sapiens, HEK293, read-out: IC50, IL-8 production
[3] = Plasma stability, mouse plasma; assay type: in vitro ADME; conditions: mouse plasma/PBS; compound at 40 μM, 3 h
353 protein kinases = assay: KINOMEscan broad kinome screen; assay type: binding; conditions: of 353 protein kinases surveyed, 10 μM
[4] = Plasma protein binding, human plasma; assay type: in vitro ADME
[5] = tested on: NF-κB reporter gene activation (other pathways); assay: NF-κB reporter gene activation by agonists of other NF-κB activation pathways; assay type: cell-based
[6] = Metabolic stability in human hepatic microsomes; assay type: in vitro ADME; conditions: 1 h
PKC-β = conditions: concentrations up to 8 μM; cited from earlier work
[7] = In vivo dose-exposure profiling, single ip dose in male mice; conditions: 50 mg/kg ip, t = 3 h
JAK2 = JAK2 (Homo sapiens, UniProt O60674); assay: KINOMEscan; assay type: binding; conditions: 10 μM
JAK2, sequence (O60674 whole entry): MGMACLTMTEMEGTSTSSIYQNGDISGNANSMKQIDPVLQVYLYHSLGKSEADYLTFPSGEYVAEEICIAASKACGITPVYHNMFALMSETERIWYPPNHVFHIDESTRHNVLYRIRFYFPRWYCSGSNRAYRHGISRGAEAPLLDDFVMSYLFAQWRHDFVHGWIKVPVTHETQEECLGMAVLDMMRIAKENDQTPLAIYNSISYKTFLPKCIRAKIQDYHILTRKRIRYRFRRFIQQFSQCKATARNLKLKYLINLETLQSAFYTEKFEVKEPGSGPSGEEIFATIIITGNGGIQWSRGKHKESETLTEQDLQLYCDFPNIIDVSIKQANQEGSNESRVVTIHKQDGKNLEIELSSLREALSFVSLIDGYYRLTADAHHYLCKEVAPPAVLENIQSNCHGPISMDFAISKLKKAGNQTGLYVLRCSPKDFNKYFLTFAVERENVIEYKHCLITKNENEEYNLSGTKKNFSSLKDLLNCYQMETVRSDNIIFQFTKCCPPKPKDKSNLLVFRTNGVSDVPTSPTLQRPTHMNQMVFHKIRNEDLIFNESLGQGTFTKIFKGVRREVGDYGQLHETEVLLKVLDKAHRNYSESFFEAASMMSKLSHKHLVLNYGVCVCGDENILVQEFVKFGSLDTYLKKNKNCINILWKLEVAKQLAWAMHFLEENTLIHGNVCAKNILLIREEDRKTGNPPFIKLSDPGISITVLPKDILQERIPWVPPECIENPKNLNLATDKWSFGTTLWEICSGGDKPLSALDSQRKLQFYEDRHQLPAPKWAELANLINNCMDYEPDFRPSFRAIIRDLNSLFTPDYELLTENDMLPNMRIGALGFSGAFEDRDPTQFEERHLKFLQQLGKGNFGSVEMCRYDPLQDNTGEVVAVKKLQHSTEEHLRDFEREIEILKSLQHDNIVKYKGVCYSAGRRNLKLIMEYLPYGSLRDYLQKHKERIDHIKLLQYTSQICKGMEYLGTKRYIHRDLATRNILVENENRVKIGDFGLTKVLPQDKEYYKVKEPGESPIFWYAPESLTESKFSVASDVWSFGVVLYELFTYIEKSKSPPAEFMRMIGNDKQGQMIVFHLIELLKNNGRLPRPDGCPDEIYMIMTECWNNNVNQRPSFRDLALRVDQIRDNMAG

Raf = assay: KINOMEscan; assay type: binding; conditions: 10 μM
[8] = tested on: NF-κB activation induced by TNF-α; assay: NF-κB activation through TNF-α stimulation; assay type: cell-based
PKC-θ = conditions: concentrations up to 8 μM; cited from earlier work
[9] = tested on: 92 targets (cloned human or rodent receptors, ion channels, and transporters); assay: NIMH-PDSP receptor, ion channel and transporter panel; assay type: binding; conditions: of 92 targets screened, 10 μM
[10] = Metabolic stability in mouse hepatic microsomes; assay type: in vitro ADME; conditions: 1 h
IKK-β = conditions: concentrations up to 8 μM; cited from earlier work
[11] = Plasma stability, human plasma; assay type: in vitro ADME; conditions: human plasma/PBS; compound at 40 μM, 3 h
[12] = tested on: IL-2 production by Jurkat T-cells; assay: IL-2 production by Jurkat T-cells; assay type: cell-based; conditions: Homo sapiens, read-out: IC50, production of IL-2
Summary of the method: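 Jurkat T cells were stimulated either with CD3/CD28 or with PMA/ionomycin in the presence of test compound. IL-2 production was measured and an IC50 derived.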

[13] = tested on: NF-κB activation (HEK293-NF-κB-Luc cells, PMA/ionomycin); assay type: cell-based, human; conditions: HEK293 NF-κB-luciferase reporter; for fold drop in activity relative to 1a: versus 1a

With `Cc1cc2nc(NCCCO)n(CC(=O)c3cc(C(C)(C)C)c(O)c(C(C)(C)C)c3)c2cc1C` [Compound 1a, 1-(3,5-di-tert-butyl-4-hydroxyphenyl)-2-(2-((3-hydroxypropyl)amino)-5,6-dimethyl-1H-benzo[d]imidazol-1-yl)ethanone] the “% inhibition of TLK1” value (TLK1) was 70 % inhibition, the “plasma protein binding (% bound) mouse 1 μM” value ([1]; 1 μM) was 99.8 % bound and the “plasma protein binding (% bound) mouse 10 μM” value ([1]; 10 μM) was 99.9 % bound. The IC50 (murine B-lymphocytes) was roughly 2000 nM, the IC50 [2] was less than 100 nM and the “plasma stability (% remaining) mouse” value [3] was 100/100 % remaining. The “number of kinases inhibited by more than 50%” value (353 protein kinases) was “three”, the “plasma protein binding (% bound) human 1 μM” value ([4]; 1 μM) was 99.9 % bound and the “plasma protein binding (% bound) human 10 μM” value ([4]; 10 μM) was 99.8 % bound. The “inhibition of NF-κB reporter gene activation by agonists of the other NF-κB activation pathways” value [5] was “failing to inhibit”, the “microsome stability (% remaining) human 1 μM” value ([6]; 1 μM) was 26 % remaining and the “microsome stability (% remaining) human 10 μM” value ([6]; 10 μM) was 55 % remaining. For the same molecule, the “suppression of PKC-β” value (PKC-β) was “failed to suppress”, the “observed tolerability of the cohort” value [7] was “clear signs of morbidity” and the “% inhibition of JAK2” value (JAK2) was 53 % inhibition. The “% inhibition of Raf” value (Raf) was 57 % inhibition, the “inhibition of NF-κB activation through TNF-α stimulation” value [8] was “did not inhibit” and the “suppression of PKC-θ” value (PKC-θ) was “failed to suppress”. For the same molecule, the “number of targets with greater than 50% inhibition” value [9] was “eight”, the “microsome stability (% remaining) mouse 1 μM” value ([10]; 1 μM) was 0.5 % remaining and the “microsome stability (% remaining) mouse 10 μM” value ([10]; 10 μM) was 19 % remaining. For the same molecule, the “suppression of IKK-β” value (IKK-β) was “failed to suppress”, the “plasma stability (% remaining) human” value [11] was 100/100 % remaining and the IC50 [12] was less than 5000 nM.
For `CC(C)(C)c1cc(C(=O)Cn2c(NCCCO)nc3cc(Br)ccc32)cc(C(C)(C)C)c1O` [Compound 1b], the “fold drop in activity relative to 1a” value [13] was 40−80 fold.
For `CC(C)(C)c1cc(C(=O)Cn2c(NCCCO)nc3cc([N+](=O)[O-])ccc32)cc(C(C)(C)C)c1O` [Compound 1e], the “fold drop in activity relative to 1a” value [13] was 20 fold.
With `Cc1cc2nc(N3CCC(O)CC3)n(CC(=O)c3cc(C(C)(C)C)c(O)c(C(C)(C)C)c3)c2cc1C` [Compound 1k] the “NF-κB inhibitory activity (in words)” value [13] was “abolish activity”.
For `Cc1cc2nc(NCCCO)n(CC(=O)c3cc(C(C)(C)C)cc(C(C)(C)C)c3)c2cc1C` [Compound 1l], the “NF-κB inhibitory activity (in words)” value [13] was “retained complete activity”.
In the case of `Cc1cc2nc(NCCCO)n(CC(=O)c3cccc(C(C)(C)C)c3)c2cc1C` [Compound 1m], the “NF-κB inhibitory activity (in words)” value [13] is reported as “completely inactive”.
In the case of `Cc1cc2nc(NCCCO)n(CC(=O)c3cccc(OC(C)(C)C)c3)c2cc1C` [Compound 1n], the “NF-κB inhibitory activity (in words)” value [13] is reported as “completely inactive”.
For `Cc1cc2nc(NCCCN=[N+]=[N-])n(CC(=O)c3cc(C(C)(C)C)c(O)c(C(C)(C)C)c3)c2cc1C` [Compound 1o], the “fold drop in activity relative to 1a” value [13] was no more than 6 fold.
In the case of `C#CCCCCC(=O)OCCCNc1nc2cc(C)c(C)cc2n1CC(=O)c1cc(C(C)(C)C)c(O)c(C(C)(C)C)c1` [Compound 1p], the “fold drop in activity relative to 1a” value [13] is reported as no more than 6 fold.
In the case of `Cc1c(C(C)(C)C)cc(O)cc1C(C)(C)C` [Compound 9, 3,5-Di-t-butyl-4-methylphenol, reference compound], the “NF-κB inhibitory activity (in words)” value [13] is reported as “inactive”.
For `Cc1cc(Cc2cc(C)cc(C(C)(C)C)c2O)c(O)c(C(C)(C)C)c1` [Compound 10, 6,6′-methylenebis-(2-tert-butyl-4-methylphenol), reference compound], the “NF-κB inhibitory activity (in words)” value [13] was “inactive”.
With `CC(C)(C)c1cc(C(=O)Cn2c(NCCCO)nc3ccc(Br)cc32)cc(C(C)(C)C)c1O` [Compound 17b] the “fold drop in activity relative to 1a” value [13] was 40−80 fold.
For `CC(C)(C)c1cc(C(=O)Cn2c(NCCCO)nc3ccc([N+](=O)[O-])cc32)cc(C(C)(C)C)c1O` [Compound 17e], the “NF-κB inhibitory activity (in words)” value [13] was “inactive”.
In the case of `Cc1cc2ncn(CC(=O)c3cc(C(C)(C)C)c(O)c(C(C)(C)C)c3)c2cc1C` [Compound 18], the “NF-κB inhibitory activity (in words)” value [13] is reported as “significant loss of activity”.
In the case of `Cc1cc2[nH]c(=O)n(CC(=O)c3cc(C(C)(C)C)c(O)c(C(C)(C)C)c3)c2cc1C` [Compound 19], the “NF-κB inhibitory activity (in words)” value [13] is reported as “essentially equipotent to 1a”.
In the case of `CN[C@@H]1C[C@H]2O[C@@](C)([C@@H]1OC)n1c3ccccc3c3c4c(c5c6ccccc6n2c5c31)C(=O)NC4` [staurosporine, reference compound], the “suppression of PKC-θ” value (PKC-θ) is listed as “potent inhibition” and the “suppression of IKK-β” value (IKK-β) is listed as “potent inhibition”.

From paper PMC2887059 (Journal of Medicinal Chemistry, 2010)
